In ChEMBL document CHEMBL4680100, “Revisiting the SAR of the Antischistosomal Aryl Hydantoin (Ro 13-3978)” (J Med Chem, 2016):
Values after ≈ are worked out from the molar mass of the structure shown.

Columns and labels:
L6 = assay: Cytotoxicity against rat L6 cells assessed as reduction in cell viability at up to 30 uM; assay type: cell-based
Schistosoma mansoni [1] = assay: Antischistosomal activity against adult Schistosoma mansoni cercariae infected in mouse assessed as effective dose causing reduction in worm burden; assay type: functional
[2] = Octanol/water partition coefficient, logD of the compound at pH 7.4 by HPLC analysis
Schistosoma mansoni [3] = assay: Antischistosomal activity against Schistosoma mansoni infected in NMRI mouse assessed as reduction in total worm burden at 100 mg/kg, po administered as single dose starting on day 49 post-infection and measured at 28 days post treatment relative to control; assay type: functional; parameters: scale not given: the % may be the effect or the level left; conditions: time 28 day
Summary of the method: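 S. mansoni-infected NMRI mice treated on day 49 post-infection with a single oral dose, dissolved or suspended in 7% v/v Tween 80, 3% v/v ethanol (10 mL/kg), five mice per group. Sacrificed and dissected 28 d post-treatment; worms counted to give total worm burden reduction versus untreated controls. Kruskal–Wallis test on medians, treatment versus control.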

[4] = Intrinsic clearance in human liver microsome in presence of NADPH-regenerating system incubated over 60 mins by LC-MS analysis; conditions: microsomes, 1 h
[5] = Intrinsic clearance in mouse liver microsome in presence of NADPH-regenerating system incubated over 60 mins by LC-MS analysis; conditions: microsomes, 1 h
[6] = Kinetic solubility of the compound in 0.01 M HCl at pH 2 by nephelometry; assay type: physicochemical; conditions: read-out: Kinetic_solubility
Albumin = Albumin (Homo sapiens, UniProt P02768); assay: Protein binding in immobilized human serum albumin by HPLC analysis; assay type: ADME; conditions: isolated protein
Summary of the method: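 Binding estimated from gradient HPLC retention on a human albumin column, correlated against standard compounds of known protein binding.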

[7] = Kinetic solubility of compound at pH 6.5 phosphate buffer by nephelometry; assay type: physicochemical; conditions: read-out: Kinetic_solubility
Androgen receptor [8] = target: T1, Androgen receptor (Homo sapiens, UniProt P10275)
T1 sequence (P10275 whole entry): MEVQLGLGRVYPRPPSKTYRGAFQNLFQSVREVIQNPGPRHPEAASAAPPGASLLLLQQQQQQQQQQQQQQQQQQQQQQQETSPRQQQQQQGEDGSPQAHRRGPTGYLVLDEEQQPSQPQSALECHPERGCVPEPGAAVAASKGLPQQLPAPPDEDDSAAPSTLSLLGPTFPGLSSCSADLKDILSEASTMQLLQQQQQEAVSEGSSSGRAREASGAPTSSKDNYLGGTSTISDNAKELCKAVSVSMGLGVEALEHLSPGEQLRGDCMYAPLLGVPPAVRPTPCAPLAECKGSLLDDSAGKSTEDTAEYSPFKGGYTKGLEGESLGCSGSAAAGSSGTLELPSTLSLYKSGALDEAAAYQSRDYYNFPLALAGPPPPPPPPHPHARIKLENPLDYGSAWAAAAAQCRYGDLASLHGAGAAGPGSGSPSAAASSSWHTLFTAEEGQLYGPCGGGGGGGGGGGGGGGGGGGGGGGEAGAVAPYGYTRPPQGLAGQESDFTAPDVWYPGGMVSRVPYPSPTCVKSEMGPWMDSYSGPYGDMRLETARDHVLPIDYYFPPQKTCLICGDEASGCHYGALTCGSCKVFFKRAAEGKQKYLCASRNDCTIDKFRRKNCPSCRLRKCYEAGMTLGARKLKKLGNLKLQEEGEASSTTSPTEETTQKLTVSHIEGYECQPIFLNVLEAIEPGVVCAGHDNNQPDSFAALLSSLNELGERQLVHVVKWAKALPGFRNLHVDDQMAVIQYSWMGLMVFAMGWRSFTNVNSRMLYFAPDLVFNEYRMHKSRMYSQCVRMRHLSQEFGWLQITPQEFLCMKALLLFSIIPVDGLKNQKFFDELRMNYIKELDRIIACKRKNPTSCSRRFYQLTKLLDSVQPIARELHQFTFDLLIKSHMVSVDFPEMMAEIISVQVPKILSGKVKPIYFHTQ

[9] = Cmax in male Swiss mouse at 100 mg/kg, po administered via gavage measured upto 48 hrs postdose by LC-MS analysis; assay type: ADME, organism-based; parameters: route oral, dose 100 mg/kg, time <=48; conditions: in vivo
Summary of the method: (§1)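 Nonfasted male Swiss outbred mice (25–33 g, 7 per compound, fed ad libitum) were gavaged once at 10 mL/kg. Vehicle was 7% v/v Tween 80, 3% v/v ethanol in water, dosed within 1 h of preparation. Blood was drawn 0.25–48 h postdose (n = 2 per time point) into heparin with stabilizer, and plasma was quantified by LCMS. Noncompartmental analysis.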

[10] = AUC (0 to last) in male Swiss mouse at 100 mg/kg, po administered via gavage measured upto 48 hrs postdose by LC-MS analysis; assay type: ADME, organism-based; parameters: route oral, dose 100 mg/kg, time <=48; conditions: in vivo
Schistosoma mansoni [11] = assay: Antischistosomal activity against juvenile Schistosoma mansoni cercariae infected in mouse assessed as effective dose causing reduction in worm burden; assay type: functional
[12] = Tmax in male Swiss mouse at 100 mg/kg, po administered via gavage measured upto 48 hrs postdose by LC-MS analysis; assay type: ADME, organism-based; conditions: in vivo; summary of the method: as §1
Androgen receptor [13] = target: T1, Androgen receptor; conditions: lapc4
Schistosoma mansoni [14] = assay: Antischistosomal activity against Schistosoma mansoni infected in mouse assessed as effective dose causing reduction in worm burden; assay type: functional

Albumin, sequence (P02768 whole entry): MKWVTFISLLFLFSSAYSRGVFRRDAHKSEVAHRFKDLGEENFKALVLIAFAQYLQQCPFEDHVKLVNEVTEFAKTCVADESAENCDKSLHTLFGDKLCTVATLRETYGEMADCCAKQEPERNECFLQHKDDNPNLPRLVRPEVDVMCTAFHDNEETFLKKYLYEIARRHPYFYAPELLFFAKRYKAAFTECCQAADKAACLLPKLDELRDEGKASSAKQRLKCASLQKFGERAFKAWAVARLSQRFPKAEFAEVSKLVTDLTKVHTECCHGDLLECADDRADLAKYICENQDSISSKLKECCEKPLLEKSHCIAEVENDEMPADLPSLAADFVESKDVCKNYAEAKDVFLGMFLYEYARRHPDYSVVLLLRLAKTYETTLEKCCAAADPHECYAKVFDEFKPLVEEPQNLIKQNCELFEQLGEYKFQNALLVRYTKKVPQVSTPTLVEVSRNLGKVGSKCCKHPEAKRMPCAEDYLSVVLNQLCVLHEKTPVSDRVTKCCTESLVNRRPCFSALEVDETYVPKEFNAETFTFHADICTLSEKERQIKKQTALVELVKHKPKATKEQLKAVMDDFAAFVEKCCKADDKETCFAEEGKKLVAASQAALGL

For CC1(C)NC(=O)N(c2ccc(F)c(C(F)(F)F)c2)C1=O, the Activity (L6) was “Non-Toxic”, the ED50 (Schistosoma mansoni [1]) was 15 mg/kg and the logD [2] was 2.7. The Activity (Schistosoma mansoni [3]) was 95%, the CLH [4] was 8 µL/min/mg and the CLH [5] was under 7 µL/min/mg. For the same compound, the solubility kinetic [6] was over 100 µg/mL, the PPB (Albumin) was 52.1% and the solubility kinetic [7] was over 100 µg/mL. The IC50 (Androgen receptor [8]) was 4.4 µM, the Cmax [9] was 124 µM and the AUClast [10] was 2740 µM·h. It also gave an ED50 (Schistosoma mansoni [11]) of 140 mg/kg.
In the case of CC1(C)C(=O)N(c2ccc(F)c(C(F)(F)F)c2)C(=O)N1S(C)(=O)=O, the Activity (L6) is reported as “Non-Toxic”, the logD [2] is reported as 3.8 and the Activity (Schistosoma mansoni [3]) is reported as 19%. The CLH [4] was under 7 µL/min/mg, the CLH [5] was under 7 µL/min/mg and the solubility kinetic [6] was 1.6 µg/mL (≈ 4.34 µM). The PPB (Albumin) was 66%, the solubility kinetic [7] was 1.6 µg/mL (≈ 4.34 µM) and the IC50 (Androgen receptor [8]) was 6.3 µM.
In the case of CC1(C)NC(=O)N(c2ccc(F)c(C(F)F)c2)C1=O, the Activity (L6) is reported as “Non-Toxic”, the logD [2] is reported as 2.2 and the Activity (Schistosoma mansoni [3]) is reported as 94%. For the same compound, the CLH [4] was under 7 µL/min/mg, the CLH [5] was under 7 µL/min/mg and the solubility kinetic [6] was over 100 µg/mL. The PPB (Albumin) was 20.4%, the solubility kinetic [7] was over 100 µg/mL and the IC50 (Androgen receptor [8]) was at least 10 µM. It also gave a Cmax [9] of 112 µM, a Tmax [12] of 3 h and an AUClast [10] of 3190 µM·h.
In the case of CN(C)C(=O)c1cc(N2C(=O)NC(C)(C)C2=O)ccc1F, the Activity (L6) is reported as “Non-Toxic”, the logD [2] is reported as 0.9 and the Activity (Schistosoma mansoni [3]) is reported as 30%. For the same compound, the CLH [4] was under 7 µL/min/mg, the CLH [5] was under 7 µL/min/mg and the solubility kinetic [6] was over 100 µg/mL. The PPB (Albumin) was 5.9%, the solubility kinetic [7] was over 100 µg/mL and the IC50 (Androgen receptor [8]) was 9.1 µM. For the same compound, the Cmax [9] was 488 µM, the Tmax [12] was 1 h and the AUClast [10] was 1360 µM·h.
In the case of CC1(C)NC(=O)N(c2ccnc(C(F)(F)F)c2)C1=O, the Activity (L6) is reported as “Non-Toxic”, the logD [2] is reported as 1.9 and the Activity (Schistosoma mansoni [3]) is reported as 100%. It also gave a CLH [4] of under 7 µL/min/mg, a CLH [5] of under 7 µL/min/mg and a solubility kinetic [6] of over 100 µg/mL. The PPB (Albumin) was 22.7%, the solubility kinetic [7] was over 100 µg/mL and the IC50 (Androgen receptor [8]) was 4.5 µM. The Cmax [9] was 155 µM, the Tmax [12] was 7 h and the AUClast [10] was 6480 µM·h.
In the case of CC1(C)C(=O)N(c2ccc(F)c(C(F)(F)F)c2)C(=O)N1S(=O)(=O)c1ccccc1, the Activity (L6) is reported as “Non-Toxic”, the logD [2] is reported as 4.6 and the Activity (Schistosoma mansoni [3]) is reported as 44%. The CLH [4] was 210 µL/min/mg, the CLH [5] was 160 µL/min/mg and the solubility kinetic [6] was under 1.6 µg/mL. For the same compound, the PPB (Albumin) was 96.1%, the solubility kinetic [7] was under 1.6 µg/mL and the IC50 (Androgen receptor [8]) was 4.3 µM.
With O=C1NC2(CCCC2)C(=O)N1c1ccc(F)c(C(F)(F)F)c1 the Activity (L6) was “Non-Toxic”, the logD [2] was 3.2 and the Activity (Schistosoma mansoni [3]) was 61%. It also gave a CLH [4] of 33 µL/min/mg, a CLH [5] of 93 µL/min/mg and a solubility kinetic [6] of 50 µg/mL (≈ 158 µM). For the same compound, the PPB (Albumin) was 70.4%, the solubility kinetic [7] was 50 µg/mL (≈ 158 µM) and the IC50 (Androgen receptor [8]) was 0.99 µM. It also gave a Cmax [9] of 15 µM, a Tmax [12] of 1 h and an AUClast [10] of 106 µM·h.
For CN1C(=O)N(c2ccc(F)c(C(F)(F)F)c2)C(=O)C1(C)C, the Activity (L6) was “Non-Toxic”, the logD [2] was 3.2 and the Activity (Schistosoma mansoni [3]) was 93%. For the same compound, the CLH [4] was 16 µL/min/mg, the CLH [5] was 65 µL/min/mg and the solubility kinetic [6] was 50 µg/mL (≈ 164 µM). The PPB (Albumin) was 40.9%, the solubility kinetic [7] was 50 µg/mL (≈ 164 µM) and the IC50 (Androgen receptor [8]) was 1.3 µM. The Tmax [12] was 1 h.
In the case of CC1(C)C(=O)N(c2ccc(F)c(C(F)(F)F)c2)C(=O)N1CC(N)=O, the Activity (L6) is reported as “Non-Toxic”, the IC50 (Androgen receptor [13]) is reported as “Not Active” and the logD [2] is reported as 2.2. For the same compound, the Activity (Schistosoma mansoni [3]) was 25%, the CLH [4] was under 7 µL/min/mg and the CLH [5] was under 7 µL/min/mg. It also gave a solubility kinetic [6] of 50 µg/mL (≈ 144 µM), a PPB (Albumin) of 20.3% and a solubility kinetic [7] of 50 µg/mL (≈ 144 µM).
For CC1(C)NC(=O)N(c2cccc(C(F)(F)F)c2)C1=O, the Activity (L6) was “Non-Toxic”, the logD [2] was 2.5 and the Activity (Schistosoma mansoni [3]) was 80%. The CLH [4] was under 7 µL/min/mg, the CLH [5] was under 7 µL/min/mg and the solubility kinetic [6] was over 100 µg/mL. For the same compound, the PPB (Albumin) was 49.3%, the solubility kinetic [7] was over 100 µg/mL and the IC50 (Androgen receptor [8]) was 6 µM.
For CC1(C)C(=O)N(c2ccc(F)c(C(F)(F)F)c2)C(=O)N1CCc1ccccc1, the Activity (L6) was “Non-Toxic”, the logD [2] was 4.6 and the Activity (Schistosoma mansoni [3]) was 54%. It also gave a CLH [4] of over 870 µL/min/mg, a CLH [5] of 740 µL/min/mg and a solubility kinetic [6] of 12.5 µg/mL (≈ 31.7 µM). For the same compound, the PPB (Albumin) was 96.2%, the solubility kinetic [7] was 25 µg/mL (≈ 63.4 µM) and the IC50 (Androgen receptor [8]) was 2.4 µM.
For CCN1C(=O)N(c2ccc(F)c(C(F)(F)F)c2)C(=O)C1(C)C, the Activity (L6) was “Non-Toxic”, the logD [2] was 3.5 and the Activity (Schistosoma mansoni [3]) was 98%. It also gave a CLH [4] of 30 µL/min/mg, a CLH [5] of 32 µL/min/mg and a solubility kinetic [6] of 50 µg/mL (≈ 157 µM). It also gave a PPB (Albumin) of 49.3%, a solubility kinetic [7] of 25 µg/mL (≈ 78.5 µM) and an IC50 (Androgen receptor [8]) of 0.14 µM. For the same compound, the Cmax [9] was 11.1 µM, the Tmax [12] was 1 h and the AUClast [10] was 103 µM·h.
With COC(=O)C(C)(C)NC(=O)Nc1ccc(F)c(C(F)(F)F)c1 the ED50 (Schistosoma mansoni [14]) was 62 mg/kg.
